CHO-K1 Ca antag: nonselective inhibitor or artifact in parental CHO-K1 cells. ATP-induced calcium, Fluo-8 fluorescence. inhibition, % at 3 µM. 0.6% of 360,000 active. AID 602250;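 active = inhibition above a per-plate cutoff, the plate's mean sample inhibition plus 3 SD, cut at about 24% in these data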;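 note: 0% = DMSO plus EC80 ATP and 100% = DMSO alone without ATP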
CHO parental Ca: signal in parental CHO cells, OX1R antagonist counter-screen | 0.63% of 330,000 active | parental CHO-K1, ATP-induced calcium, Fluo-8 fluorescence | inhibition, % at 5.6 µM | AID 463079;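 active = inhibition above that plate's mean sample inhibition plus 3 SD, cut at about 26% in these data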;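 note: 0% = ATP-challenged DMSO wells and 100% = DMSO wells without ATP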
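Measured by: calcium-sensitive Fluo-8 fluorescence / Test system: CHO parental line / Controls: ATP-challenged DMSO wells low, unchallenged DMSO wells high / Measure: % inhibition / Compound: single nominal dose of 5.6 µM per compound / Replicates: single well per compound, no replicates / Reagent: ATP as calcium-mobilizing challenge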
OX1R antag-1: blocks the human orexin 1 receptor | O43613 | OX1R-expressing cells, FRET antagonist read-out | inhibition, % at 6.6 µM | 1.8% of 330,000 active; in the data active = inhibition mostly above about 38%, no sharp cut-off; inactive = mostly below about 40%;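 note: 0% = agonist challenge alone and 100% = reference antagonist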
Target sequence (O43613 whole entry, looked up): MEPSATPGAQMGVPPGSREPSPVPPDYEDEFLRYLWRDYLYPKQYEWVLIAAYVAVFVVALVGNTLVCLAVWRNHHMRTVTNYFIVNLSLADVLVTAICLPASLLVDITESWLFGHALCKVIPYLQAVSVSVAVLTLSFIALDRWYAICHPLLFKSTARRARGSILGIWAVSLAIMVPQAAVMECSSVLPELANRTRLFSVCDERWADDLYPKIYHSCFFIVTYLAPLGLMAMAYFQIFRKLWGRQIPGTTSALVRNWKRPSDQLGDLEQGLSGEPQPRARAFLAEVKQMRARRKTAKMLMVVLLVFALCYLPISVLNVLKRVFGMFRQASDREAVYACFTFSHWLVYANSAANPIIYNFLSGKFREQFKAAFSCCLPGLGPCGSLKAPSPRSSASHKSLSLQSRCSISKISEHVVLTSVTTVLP
CHO-K1 Ca PAM: counter-screen for M1 PAMs: effect in parental CHO-K1 cells; ATP EC20, Fluo-8 calcium fluorescence; 0% at ATP EC20, 100% at ATP max; activation, % at 3 µM; 0.02% of 360,000 active;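 active = activation above the run cutoff, the mean activation of all test compounds plus 3 SD, cut at about 40% in these data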;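 note: peak over basal fluorescence ratio in a 140 s read after ATP addition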
M1 ag parental: M1 agonist counterscreen hit in parental CHO-K1 cells; Fluo-8 calcium fluorescence; scaled to maximal ATP response, vehicle zero; activation, % at 3 µM; 0.48% of 360,000 active; AID 602248; in the data active = activation above about 15%;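 note: untransfected CHO-K1 host cells lacking M1 receptor as counterscreen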
OX1R antag-2: blocks the human orexin 1 receptor; O43613; CHO/OX1R cells, Fluo-8 calcium fluorescence, orexin A; inhibition, % at 5 µM; 0.43% of 330,000 active; AID 434989;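 active = inhibition above its plate's threshold, mean inhibition of all tested compounds on the plate plus 3 SD, cut at about 37% in these data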;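 note: 0% = orexin A challenge wells and 100% = SB-334867-A antagonist wells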
OX1R Ca confirm: confirmation of human orexin 1 receptor antagonists; inhibition, % at 5 µM; 38% of 1,100 active; shares compounds with OX1R antag-2; CHO/OX1R cells, orexin A calcium Fluo-8 fluorescence; in the data active = inhibition above about 29%;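 note: 0% = agonist challenge alone and 100% = reference antagonist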
CHO Ca triplic: counter-screen: parental CHO calcium response change, triplicate; shares compounds with OX1R antag-2; parental CHO-K1, ATP-induced calcium, Fluo-8 fluorescence; inhibition, % at 5.6 µM; 9.3% of 1,100 active; AID 492965;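 active = inhibition above a per-plate limit, the mean inhibition of that plate's test compounds plus 3 SD, cut at about 25% in these data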;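 note: 0% = ATP challenge with DMSO and 100% = DMSO without ATP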
* marks the source's active call; other numbers are inactive results. Only some compounds are listed: those with a hit (about 2.9% of all), similar ones and a draw of the others.

`CN1CCN(C(CNC(=O)C(=O)NC2CCCCC2)c2ccc(F)cc2)CC1` (stereo not drawn) gave CHO-K1 Ca antag 17.5, CHO parental Ca 8.1, OX1R antag-1 1.9, CHO-K1 Ca PAM -10.7, M1 ag parental 0.3 and OX1R antag-2 -16.8.
For C=CCC[C@@H](Cc1ccc(F)cc1)C(=O)OC[C@@H]1CCCN1C(=O)[C@H](CC=C)CC(=O)N[C@H](CO)Cc1ccccc1 the results were CHO-K1 Ca antag -3.5, CHO parental Ca -5.7, OX1R antag-1 24.2, CHO-K1 Ca PAM 5.8, M1 ag parental 6.0, OX1R antag-2 65.0*, OX1R Ca confirm 14.3 and CHO Ca triplic -13.9.
`CC(C)CC1NC(=O)c2cc3ccccc3cc2-n2c1nc1cc(Cl)ccc1c2=O` (stereo not drawn) gave CHO-K1 Ca antag -9.5, CHO-K1 Ca PAM 21.7 and M1 ag parental -0.1.
For Cc1cc(C)c(C(N)=O)c(SCC(=O)c2cc(C)c(C)cc2C)n1 the results were CHO-K1 Ca antag -0.2, CHO parental Ca -7.6, OX1R antag-1 9.5, CHO-K1 Ca PAM 13.6, M1 ag parental 1.1 and OX1R antag-2 -13.0.
For Cc1cc(N2CCN(c3ccc(F)cc3)CC2)nc(-c2ccccc2)n1 the results were CHO-K1 Ca antag -16.4, CHO parental Ca -41.1, OX1R antag-1 52.6, CHO-K1 Ca PAM 7.9, M1 ag parental 0.4, OX1R antag-2 37.0, OX1R Ca confirm -20.7 and CHO Ca triplic -12.0.
COc1ccc(C2=CC(=O)CC(C)(C)C2)cc1OC was read as CHO-K1 Ca antag -7.7, CHO parental Ca -6.2, OX1R antag-1 17.0, CHO-K1 Ca PAM 20.3, M1 ag parental 0.1 and OX1R antag-2 -27.2.
For Cc1ccc(CNC(=O)Nc2ccc(F)cc2)n1C the results were CHO-K1 Ca antag -0.6, CHO-K1 Ca PAM 5.6 and M1 ag parental 0.9.
Screening CCCN(CC(=O)Nc1ccccc1OC)CC(=O)c1c(N)n(Cc2ccccc2)c(=O)n(C)c1=O returned CHO-K1 Ca antag -6.7, CHO-K1 Ca PAM 2.6 and M1 ag parental 0.0.
For CCOC(=O)[C@H]1[C@H]2COc3cc(OC)ccc3[C@@H]2N2C(=O)N(c3cccc(Cl)c3)C(=O)[C@@]12C the results were CHO-K1 Ca antag 3.3, CHO parental Ca -18.8, OX1R antag-1 8.5, CHO-K1 Ca PAM 13.4, M1 ag parental -1.2 and OX1R antag-2 -42.5.
Screening CC(C)C[C@H]1CN(CCCC[C@@H]2CNC(=O)C(=O)N2CC2CCCCC2)C(=O)C(=O)N1CCC1CCCCC1 returned CHO-K1 Ca antag -17.3, CHO-K1 Ca PAM 18.2 and M1 ag parental 0.7.
Screening CSc1nsc(SCC(=O)Nc2ccccc2C(=O)O)n1 returned CHO-K1 Ca antag -10.0, CHO parental Ca -4.0, OX1R antag-1 9.9, CHO-K1 Ca PAM -3.1, M1 ag parental -1.0 and OX1R antag-2 -12.9.
`CCOc1ccccc1NC(=O)c1cc(S(=O)(=O)NCc2ccco2)ccc1F` gave CHO-K1 Ca antag -28.2, CHO parental Ca -4.7, OX1R antag-1 32.8, CHO-K1 Ca PAM 12.0, M1 ag parental 0.2, OX1R antag-2 39.8*, OX1R Ca confirm 3.3 and CHO Ca triplic -6.7.
`O=C(Cc1coc2ccc3ccccc3c12)Nc1nccs1` gave CHO-K1 Ca antag 26.0*, CHO parental Ca -5.7, OX1R antag-1 18.7, CHO-K1 Ca PAM -6.9, M1 ag parental 0.3 and OX1R antag-2 -9.7.
CCN1C(=O)/C(=C/C=C2\N(CC)c3cc(S(=O)(=O)N(C)C)ccc3N2c2ccccc2)SC1=S was read as CHO-K1 Ca antag 9.0, CHO parental Ca 14.6, OX1R antag-1 15.2, CHO-K1 Ca PAM -10.5, M1 ag parental 3.5, OX1R antag-2 30.2, OX1R Ca confirm 71.8* and CHO Ca triplic 68.0*.
COCCN(C(=O)CSc1nc(N)cc(=O)[nH]1)c1c(N)n(Cc2ccccc2)c(=O)[nH]c1=O was read as CHO-K1 Ca antag 11.5, CHO parental Ca 3.3, OX1R antag-1 6.4, CHO-K1 Ca PAM -0.5, M1 ag parental 0.0 and OX1R antag-2 3.0.
For COc1cc(/C=C2/NC(=O)N(Cc3ccccc3F)C2=O)ccc1Oc1ccc([N+](=O)[O-])cn1 the results were CHO-K1 Ca antag -10.8, CHO parental Ca -8.2, OX1R antag-1 15.3, CHO-K1 Ca PAM 13.2, M1 ag parental 1.0 and OX1R antag-2 -13.2.
`C/C=C(\C)C(=O)OC1c2c(ccc3ccc(=O)oc23)OC(C)(C)C1OC(C)=O` (stereo not drawn) gave CHO-K1 Ca antag 9.0, CHO parental Ca 3.0, OX1R antag-1 25.6, CHO-K1 Ca PAM 3.1, M1 ag parental 14.7 and OX1R antag-2 28.4.
O=C(CSCc1ccc(Cl)cc1)N/N=C/c1ccc(OCC(=O)Nc2ccccc2)cc1 was read as CHO-K1 Ca antag 2.5, CHO parental Ca 14.3, OX1R antag-1 67.9, CHO-K1 Ca PAM 12.8, M1 ag parental 2.7, OX1R antag-2 35.8, OX1R Ca confirm 6.2 and CHO Ca triplic 3.6.
Screening O=C(CSc1nc2ccccc2c(=O)n1NC(=O)Cc1ccccc1)NCc1ccccc1 returned CHO-K1 Ca antag -0.8, CHO parental Ca -6.5, OX1R antag-1 46.0*, CHO-K1 Ca PAM 11.5, M1 ag parental 1.4 and OX1R antag-2 -10.9.
For C=CCn1c(SCC(=O)Nc2sccc2C(N)=O)nc2ccc(Cl)cc2c1=O the results were CHO-K1 Ca antag -8.2, CHO parental Ca 9.3, OX1R antag-1 45.7, CHO-K1 Ca PAM 18.3, M1 ag parental 4.6, OX1R antag-2 53.1*, OX1R Ca confirm 16.0 and CHO Ca triplic 7.7.
For O=C(NCCc1ccc(OC(F)F)cc1)C1CC(=O)N(c2ccc3c(c2)OCCO3)C1 (stereo not drawn) the results were CHO-K1 Ca antag -12.2, CHO parental Ca -15.1, OX1R antag-1 7.8, CHO-K1 Ca PAM 18.9, M1 ag parental 1.9 and OX1R antag-2 -12.7.
N#Cc1c(C(F)(F)F)cc(-c2ccco2)nc1SCc1ccccn1 was read as CHO-K1 Ca antag 17.8, CHO parental Ca 21.2, OX1R antag-1 4.7, CHO-K1 Ca PAM 1.3, M1 ag parental 18.0*, OX1R antag-2 43.6, OX1R Ca confirm -18.0 and CHO Ca triplic 3.4.
Screening COc1ccccc1Oc1ccc2c(c1)C(=O)N(c1cccc(O)c1)C2=O returned CHO-K1 Ca antag -3.1, CHO parental Ca -6.7, OX1R antag-1 3.3, CHO-K1 Ca PAM 12.5, M1 ag parental 6.0 and OX1R antag-2 8.5.
For COC1CCCN(Cc2c(C(=O)N3CCN(C4CCCCC4)CC3)nc3ccccn23)C1 (stereo not drawn) the results were CHO-K1 Ca antag -6.2, CHO parental Ca -0.2, OX1R antag-1 28.3, CHO-K1 Ca PAM 3.1, M1 ag parental 1.2 and OX1R antag-2 -4.9.

Compound activity (PubChem BioAssay)
